Experimental data: ChEMBL document CHEMBL3352816, “Synthesis and antiproliferative activity of imidazo[2,1-b][1,3,4]thiadiazole derivatives” (Bioorg Med Chem Lett, 2014)
The source made the active and inactive calls. No cut-off for these calls is given here.

Legend:
REH [1] = assay: Cell cycle arrest in human REH cells assessed as reduction of cells in G2/M phase after 48 hrs using propidium iodide by FACS analysis; format: functional, cell-based
Summary of the method: (§1)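 Reh and Nalm6 cells exposed 48 h to 0.1, 0.5, 1 and 5 µM, harvested, stained with propidium iodide and analysed by flow cytometry. Gated fractions were sub G1, G1, S and G2. DMSO-treated cells served as vehicle control. Three independent experiments for Reh and two for Nalm6.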

REH [2] = assay: Cytotoxicity against human REH cells assessed as reduction in cell viability at 0.1 to 10 uM by trypan blue exclusion assay; format: functional, cell-based; conditions: TDE = time-dependent effect
Summary of the method: (§2)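 Reh, K562 and Nalm6 leukemic cells were treated with 10, 50, 100 and 250 µM or with 0.1, 0.5, 1, 5 and 10 µM (compounds dissolved in DMSO). Viability was scored by trypan blue after 24, 48 and 72 h. DMSO-treated cells served as vehicle control.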

[3] = Growth inhibition of human Prostate cancer cells; format: functional; conditions: Cancer cell lines
REH [4] = assay: Induction of apoptosis in human REH cells assessed as caspase 3 cleavage after 48 hrs by Western blot analysis; format: functional, cell-based
Summary of the method: (§3)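 Reh cell lysates were prepared after 48 h treatment at 500 nM and 1 µM, with DMSO-treated cells as control. Western blotting used primary antibodies against KU70, PARP1, caspase 3, BID, caspase 9, FAS and caspase 8, with tubulin also probed.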

REH [5] = assay: Induction of apoptosis in human REH cells assessed as PARP cleavage after 48 hrs by Western blot analysis; format: functional, cell-based; summary of the method: as §3
[6] = Cell cycle arrest in human NALM6 cells assessed as accumulation at subG1 phase after 48 hrs using propidium iodide by FACS analysis; format: functional, cell-based; conditions: NALM-6; summary of the method: as §1
REH [7] = assay: Induction of apoptosis in human REH cells assessed as late apoptotic cells at 1 uM after 48 hrs using annexin-v-FITC/propidium iodide by FACS analysis (reference value: 5.51 %); format: functional
[8] = Growth inhibition of human Colon cancer cells; format: functional; conditions: Cancer cell lines
NALM-6 [9] = assay: Cytotoxicity against human NALM6 cells assessed as reduction in cell viability after 24 to 72 hrs by trypan blue exclusion assay; format: functional, cell-based; summary of the method: as §2
REH [10] = assay: Induction of apoptosis in human REH cells assessed as reduction of BID at 1 uM after 48 hrs by Western blot analysis; format: functional, cell-based; summary of the method: as §3
REH [11] = assay: Induction of apoptosis in human REH cells assessed as reduction of KU70 protein expression at 1 uM after 48 hrs by Western blot analysis; format: functional, cell-based
Summary of the method: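 Reh cells exposed 48 h to 500 nM or 1 µM, with DMSO-treated cells as control; cell lysates probed by western blot with specific primary antibodies against KU70, PARP1, caspases 3, 8 and 9, BID and FAS; tubulin shown as loading reference.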

REH [12] = assay: Induction of apoptosis in human REH cells assessed as induction of ROS production at 100 nM after 10 mins by flow cytometric analysis (reference value: 0.33 %); format: functional
REH [13] = assay: Induction of apoptosis in human REH cells assessed as induction of ROS production at 1 uM after 10 mins by flow cytometric analysis (reference value: 0.09 %); format: functional
[14] = Growth inhibition of human CNS cancer cells; format: functional; conditions: Cancer cell lines
HEK293 [15] = assay: Cytotoxicity against HEK293 cells assessed as reduction in cell viability at 3 uM after 24 to 72 hrs by trypan blue exclusion assay; format: cell-based; conditions: human, hek293, 3 µM
REH [16] = assay: Induction of apoptosis in human REH cells assessed as caspase 8 cleavage after 48 hrs by Western blot analysis; format: functional, cell-based; summary of the method: as §3
[17] = Growth inhibition of human NSCLC cells; format: functional
REH [18] = assay: Induction of apoptosis in human REH cells assessed as dead cells at 1 uM after 48 hrs using annexin-v-FITC/propidium iodide by FACS analysis (reference value: 0.03 %)
HEK293 [19] = assay: Cytotoxicity against HEK293 cells assessed as induction of cell death at 3 uM after 24 to 72 hrs by live-dead cell assay; format: cell-based; conditions: human, hek293, 3 µM; in the assay text read “24 to 48 hrs” for “24 to 72 hrs”
Summary of the method: (§4)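 Reh leukemic and 293T human kidney epithelial cells were treated at 3 µM and compared by live-dead cell assay at 24 and 48 h.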

K562 = assay: Cytotoxicity against human K562 cells assessed as reduction in cell viability at 0.1 to 10 uM by trypan blue exclusion assay; format: functional, cell-based; conditions: TDE = time-dependent effect; summary of the method: as §2
REH [20] = assay: Cell cycle arrest in human REH cells assessed as reduction of cells in G1 phase after 48 hrs using propidium iodide by FACS analysis; format: functional, cell-based; summary of the method: as §1
REH [21] = assay: Induction of apoptosis in human REH cells assessed as early apoptotic cells at 1 uM after 48 hrs using annexin-v-FITC/propidium iodide by FACS analysis (reference value: 6.05 %); format: functional
[22] = Growth inhibition of human Renal cancer cells; format: functional; conditions: Cancer cell lines
REH [23] = assay: Induction of apoptosis in human REH cells assessed as induction of ROS production at 1 uM after 10 mins by flow cytometric analysis (reference value: 0.33 %); format: functional
REH [24] = assay: Cytotoxicity against human REH cells assessed as reduction in cell viability at 3 uM after 24 to 72 hrs by trypan blue exclusion assay; format: functional, cell-based
REH [25] = assay: Cell cycle arrest in human REH cells assessed as reduction of cells in S phase after 48 hrs using propidium iodide by FACS analysis; format: functional, cell-based; summary of the method: as §1
[26] = Cell cycle arrest in human NALM6 cells assessed as reduction of cells in G1 phase after 48 hrs using propidium iodide by FACS analysis; format: functional, cell-based; conditions: NALM-6; summary of the method: as §1
[27] = Growth inhibition of human Leukemia cells; format: functional; conditions: Leukemia cell
REH [28] = assay: Induction of apoptosis in human REH cells assessed as induction of ROS production at 1 uM after 60 mins by flow cytometric analysis (reference value: 0.09 %); format: functional
REH [29] = assay: Cytotoxicity against human REH cells assessed as induction of cell death at 3 uM after 24 to 72 hrs by live-dead cell assay; format: functional, cell-based; conditions: in the assay text read “24 to 48 hrs” for “24 to 72 hrs”; summary of the method: as §4
REH [30] = assay: Induction of apoptosis in human REH cells assessed as viable cells at 1 uM after 48 hrs using annexin-v-FITC/propidium iodide by FACS analysis (reference value: 88.41 %); format: functional; conditions: read-out: Activity
REH [31] = assay: Induction of apoptosis in human REH cells assessed as induction of ROS production at 1 uM after 30 mins by flow cytometric analysis (reference value: 0.09 %); format: functional
REH [32] = assay: Induction of apoptosis in human REH cells assessed as induction of ROS production at 5 uM after 10 mins by flow cytometric analysis (reference value: 0.33 %); format: functional
[33] = Growth inhibition of human Ovarian cancer cells; format: functional; conditions: Cancer cell lines
REH [34] = assay: Cytotoxicity against human REH cells assessed as reduction in cell viability after 24 to 72 hrs by trypan blue exclusion assay; format: functional, cell-based; summary of the method: as §2
NALM-6 [35] = assay: Cytotoxicity against human NALM6 cells assessed as reduction in cell viability at 0.1 to 10 uM by trypan blue exclusion assay; format: functional, cell-based; conditions: TDE = time-dependent effect; summary of the method: as §2

O=Cc1c(-c2ccc(Br)cc2)nc2sc(Cc3ccccc3)nn12
Activity (REH [1]): Dose-dependent effect
Activity (REH [2]): tde
GI50 [3]: 3 µM
TGI [3]: 24.6 µM
Activity (REH [4]): Dose-dependent effect
Activity (REH [5]): Dose-dependent effect
Activity [6]: Dose-dependent effect
Activity (REH [7]): 51.32%
GI50 [8]: 2.2 µM
TGI [8]: 10 µM
CC50 ([8]; read-out: LC50 (the source's name)): 81.3 µM
Activity (NALM-6 [9]): Dose-dependent effect
Activity (REH [10]): Active
Activity (REH [11]): Active
Activity (REH [12]): 0.77%
Activity (REH [13]): 0.36%
GI50 [14]: 2.2 µM
LC50 [14]: 64.6 µM
TGI [14]: 7.4 µM
Activity (HEK293 [15]): Non-toxic
Activity (REH [16]): Active
GI50 [17]: 4.2 µM
LC50 (concentration killing 50% of cells) [17]: 95.5 µM
TGI [17]: 30.2 µM
Activity (REH [18]): 0.42%
Activity (HEK293 [19]): Non-toxic
Activity (K562): tde
Activity (REH [20]): Dose-dependent effect
Activity (REH [21]): 43.03%
GI50 [22]: 3.2 µM
LC50 [22]: 93.3 µM
TGI [22]: 20 µM
Activity (REH [23]): 0.28%
Activity (REH [24]): Active
Activity (REH [25]): Dose-dependent effect
Activity [26]: Dose-dependent effect
GI50 [27]: 1.41 µM
TGI [27]: 13.5 µM
Activity (REH [28]): 0.12%
Activity (REH [29]): Active
viability at 1 µM (REH [30]): 5.23%
Activity (REH [31]): 0.06%
Activity (REH [32]): 0.62%
GI50 [33]: 4.2 µM
TGI [33]: 41.7 µM
Activity (REH [34]): Dose-dependent effect
Activity (NALM-6 [35]): tde
